Test results: ChEMBL document CHEMBL4024754, “Development of Potent, Protease-Resistant Agonists of the Parathyroid Hormone Receptor with Broad β Residue Distribution” (J Med Chem, 2017)
Activity calls are given as the source filed them. The rule behind the calls is not given here. Numbered stars: 1 amine (or outer) side, 2 acyl side, 3 side chain; on linkers, the order of the positions; unused ones are H or OH. Square brackets hold non-standard residues; d marks the D form. Peptide text beside a SMILES is read from it. * marks the point of attachment. NH(1S,2S-2-CONH2-cPent) = NC(=O)[C@H]1CCC[C@@H]1N*; ACPC(1S,2S) = N[C@H]1CCC[C@@H]1C(=O)*; X1 = O=C([C@H]1CCC[C@@H]1N[*:1])[*:2]; X2 = O=C([C@H]1CNC[C@@H]1N[*:1])[*:2]; Aib = CC(C)(N)C(=O)O

Tests used:
[1] = target: T1, Parathyroid hormone/parathyroid hormone-related peptide receptor (Homo sapiens) (UniProt Q03431); assay: Agonist activity at human PTH1 receptor expressed in human GP2.3 cells assessed as induction of cAMP after 12 to 20 mins by luciferase reporter gene assay relative to PTH(1 to 34 residues)-NH2; type: functional, cell-based
T1 sequence (whole entry): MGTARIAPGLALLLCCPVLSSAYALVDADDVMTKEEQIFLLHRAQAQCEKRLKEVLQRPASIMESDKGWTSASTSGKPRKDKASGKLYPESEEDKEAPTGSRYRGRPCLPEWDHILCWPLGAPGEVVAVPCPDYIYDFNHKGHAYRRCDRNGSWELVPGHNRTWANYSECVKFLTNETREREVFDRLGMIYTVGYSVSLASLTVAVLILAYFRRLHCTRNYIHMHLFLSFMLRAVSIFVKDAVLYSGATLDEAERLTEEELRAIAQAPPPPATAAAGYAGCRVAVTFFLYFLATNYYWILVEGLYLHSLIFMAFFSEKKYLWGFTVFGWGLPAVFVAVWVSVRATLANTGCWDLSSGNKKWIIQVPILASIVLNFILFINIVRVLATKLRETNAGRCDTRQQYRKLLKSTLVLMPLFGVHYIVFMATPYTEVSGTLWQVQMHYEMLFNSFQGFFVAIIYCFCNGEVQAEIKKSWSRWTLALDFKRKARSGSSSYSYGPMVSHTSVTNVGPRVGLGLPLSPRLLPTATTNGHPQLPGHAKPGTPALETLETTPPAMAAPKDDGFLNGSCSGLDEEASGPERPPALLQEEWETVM

[2] = target: T1, Parathyroid hormone/parathyroid hormone-related peptide receptor (Homo sapiens); assay: Agonist activity at human PTH1 receptor expressed in human GP2.3 cells assessed as induction of cAMP at 0.1 to 100 nM preincubated with protease activity quenched SGF up to 4 hrs followed by compound transfer to GP2.3 cells by luciferase reporter gene assay; type: functional, cell-based
In short: (§1)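 Control samples: simulated gastric fluid neutralized with 10× PBS, or intestinal fluid mixed with acetonitrile/TFA quench solution, before adding peptide. Gastric controls held up to 4 h. Then diluted and tested on luciferin-loaded GP2.3 cells at 100−0.1 nM final, alongside freshly prepared peptide.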

[3] = target: T1, Parathyroid hormone/parathyroid hormone-related peptide receptor (Homo sapiens); assay: Agonist activity at human PTH1 receptor expressed in human GP2.3 cells assessed as induction of cAMP at 0.1 to 100 nM preincubated with protease activity quenched SIF followed by compound transfer to GP2.3 cells by luciferase reporter gene assay; type: functional, cell-based; in short: as §1
[4] = target: T2, Parathyroid hormone/parathyroid hormone-related peptide receptor (Homo sapiens, UniProt Q03431); assay: Agonist activity at human PTH1 receptor expressed in human GP2.3 cells assessed as induction of cAMP after 12 to 20 mins by luciferase reporter gene assay; type: functional, cell-based; conditions: read-out: EC50
T2 sequence (Q03431 whole entry): T1 sequence (whole entry)

[5] = target: T1, Parathyroid hormone/parathyroid hormone-related peptide receptor (Homo sapiens); assay: Displacement of [125I]-PTH(1 to 34 residues) from R0 state of human PTHR1 expressed in African green monkey COS7 cell membranes incubated for >1 hr in presence of GTPgammaS by gamma radiation method
[6] = Stability in simulated gastric fluid assessed as pig pepsin-mediated proteolysis at 40 uM after 5 secs by RP-HPLC analysis; type: ADME, Sus scrofa; conditions: isolated protein, 5 s
In short: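 Proteolysis quenched by transfer into 10× PBS, pH 7.4, giving 40 μM peptide. Analysed by analytical C18 RP-HPLC, 10–60% acetonitrile/0.1% TFA over 50 min. Intact peptide quantified by integrating its peak. Duplicate reactions run concurrently, standard deviation.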

[7] = target: T1, Parathyroid hormone/parathyroid hormone-related peptide receptor (Homo sapiens); assay: Agonist activity at human PTH1 receptor expressed in human GP2.3 cells assessed as induction of cAMP at 0.1 to 100 nM preincubated with SGF for 5 secs followed by compound transfer to GP2.3 cells by luciferase reporter gene assay; type: functional, cell-based
In short: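 Quenched at set times with 10× PBS, diluted into CO2-independent medium, serially 1:10, then added to confluent GP2.3 cells (HEK293, hPTHR1 plus Glosensor cAMP reporter) preloaded 30 min with 0.5 mM D-luciferin. Final 100–0.1 nM. Luminescence read; two technical replicates; variable-slope sigmoidal fit.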

[8] = target: T1, Parathyroid hormone/parathyroid hormone-related peptide receptor (Homo sapiens); assay: Agonist activity at extracellular domain truncate human PTH1 receptor expressed in GD5 cells assessed as induction of cAMP after 12 to 20 mins by luciferase reporter gene assay; type: functional, cell-based
In short: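 HEK293-derived lines stably expressing Glosensor cAMP reporter plus full-length human PTHR1 (GP2.3) or ECD-truncated PTHR1 (GD5). Confluent monolayers preincubated at room temperature in CO2-independent medium with 0.5 mM D-luciferin until baseline stable (30 min), then varied agonist concentrations added. Maximal luminescence (12−20 min) used for sigmoidal variable-slope fits.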

For CC[C@H](C)[C@H](NC(=O)[C@H](CCC(=O)O)NC(=O)[C@H](CO)NC(=O)[C@@H](NC(=O)[C@H]1CCC[C@@H]1N)C(C)C)C(=O)N[C@@H](CCC(N)=O)C(=O)N[C@H]1CCC[C@@H]1C(=O)N[C@@H](CCSC)C(=O)N[C@@H](Cc1cnc[nH]1)C(=O)N[C@@H](CC(N)=O)C(=O)N[C@@H](CC(C)C)C(=O)NCC(=O)N[C@@H](CCCCN)C(=O)N[C@H]1CCC[C@@H]1C(=O)N[C@@H](CC(C)C)C(=O)N[C@@H](CC(N)=O)C(=O)N[C@@H](CO)C(=O)N[C@H]1CCC[C@@H]1C(=O)N[C@@H](CCC(=O)O)C(=O)N[C@@H](CCCNC(=N)N)C(=O)N[C@H](C(=O)N[C@H]1CNC[C@@H]1C(=O)N[C@@H](Cc1c[nH]c2ccccc12)C(=O)N[C@@H](CC(C)C)C(=O)N[C@@H](CCCNC(=N)N)C(=O)N[C@H]1CNC[C@@H]1C(=O)N[C@@H](CCCCN)C(=O)N[C@@H](CC(C)C)C(=O)N[C@@H](CCC(N)=O)C(=O)N[C@H]1CCC[C@@H]1C(=O)N[C@H](C(=O)N[C@@H](Cc1cnc[nH]1)C(=O)N[C@@H](CC(N)=O)C(=O)N[C@H]1CCC[C@@H]1C(N)=O)C(C)C)C(C)C ({ACPC(1S,2S)}-VSEIQ[X1]MHNLGK[X1]LNS[X1]ERV[X2]WLR[X2]KLQ[X1]VHN-{NH(1S,2S-2-CONH2-cPent)}), the fold change (FC) [1] was 8.7, the Activity [2] was “Active” and the Activity [3] was “Active”.

In the case of CC[C@H](C)[C@H](NC(=O)[C@H]1CCC[C@@H]1NC(=O)[C@H](CCCCN)NC(=O)CNC(=O)[C@H](CCCCN)NC(=O)[C@H](CC(=O)O)NC(=O)[C@H](Cc1cnc[nH]1)NC(=O)[C@H](CC(C)C)NC(=O)[C@H]1CCC[C@@H]1NC(=O)[C@H](CCC(N)=O)NC(=O)[C@H]1CCC[C@@H]1NC(=O)[C@H](CCC(=O)O)NC(=O)[C@H](CO)NC(=O)[C@@H](NC(=O)[C@H]1CCC[C@@H]1N)C(C)C)C(=O)N[C@@H](CCC(N)=O)C(=O)N[C@@H](CC(=O)O)C(=O)N[C@H]1CCC[C@@H]1C(=O)N[C@@H](CCCNC(=N)N)C(=O)N[C@@H](CCCNC(=N)N)C(=O)N[C@@H](CCCNC(=N)N)C(=O)N[C@H]1CNC[C@@H]1C(=O)N[C@@H](CC(C)C)C(=O)N[C@@H](CC(C)C)C(=O)N[C@@H](CCC(=O)O)C(=O)N[C@H]1CNC[C@@H]1C(=O)N[C@@H](CC(C)C)C(=O)N[C@@H](CC(C)C)C(=O)NC(C)(C)C(=O)N[C@H]1CCC[C@@H]1C(=O)N[C@@H](CC(C)C)C(=O)N[C@@H](Cc1cnc[nH]1)C(=O)N[C@H](C(=O)N[C@H]1CCC[C@@H]1C(N)=O)[C@@H](C)O ({ACPC(1S,2S)}-VSE[X1]Q[X1]LHDKGK[X1]IQD[X1]RRR[X2]LLE[X2]LL[Aib][X1]LHT-{NH(1S,2S-2-CONH2-cPent)}), the EC50 [4] is reported as 0.36 nM, the fold change (FC) [1] is reported as 5.3 and the inhibition [5] is reported as “Active”.

In the case of CC[C@H](C)[C@H](NC(=O)[C@H](CCC(=O)O)NC(=O)[C@H](CO)NC(=O)[C@@H](NC(=O)[C@@H](N)CO)C(C)C)C(=O)N[C@@H](CCC(N)=O)C(=O)N[C@@H](CC(C)C)C(=O)N[C@@H](CCSC)C(=O)N[C@@H](Cc1cnc[nH]1)C(=O)N[C@@H](CC(N)=O)C(=O)N[C@@H](CC(C)C)C(=O)NCC(=O)N[C@@H](CCCCN)C(=O)N[C@H](CC(=O)N[C@@H](CC(C)C)C(=O)N[C@@H](CC(N)=O)C(=O)N[C@@H](CO)C(=O)N[C@@H](CCSC)CC(=O)N[C@@H](CCC(=O)O)C(=O)N[C@@H](CCCNC(=N)N)C(=O)N[C@H](C(=O)N[C@@H](CCC(=O)O)CC(=O)N[C@@H](Cc1c[nH]c2ccccc12)C(=O)N[C@@H](CC(C)C)C(=O)N[C@@H](CCCNC(=N)N)C(=O)N[C@@H](CCCCN)CC(=O)N[C@@H](CCCCN)C(=O)N[C@@H](CC(C)C)C(=O)N[C@@H](CCC(N)=O)C(=O)N[C@@H](CC(=O)O)CC(=O)N[C@H](C(=O)N[C@@H](Cc1cnc[nH]1)C(=O)N[C@@H](CC(N)=O)C(=O)N[C@H](CC(N)=O)Cc1ccccc1)C(C)C)C(C)C)Cc1c[nH]c2ccccc12, the fold change (FC) [1] is reported as 2.1, the Stability [6] is reported as “Unstable” and the Activity [7] is reported as “inactive”. For the same molecule, the Activity [2] was “Active” and the Activity [3] was “Active”.

With CC[C@H](C)[C@H](NC(=O)[C@H](CC(C)C)NC(=O)[C@H]1CNC[C@@H]1NC(=O)[C@H](Cc1cnc[nH]1)NC(=O)[C@H](CC(C)C)NC(=O)[C@H](Cc1ccccc1)NC(=O)[C@H]1CNC[C@@H]1NC(=O)[C@H](CCCNC(=N)N)NC(=O)[C@H](CCCNC(=N)N)NC(=O)[C@H](CCCNC(=N)N)NC(=O)[C@H]1CCC[C@@H]1NC(=O)[C@H](CC(=O)O)NC(=O)[C@H](CCC(N)=O)NC(=O)[C@@H](NC(=O)[C@H]1CCC[C@@H]1NC(=O)[C@H](CCCCN)NC(=O)CNC(=O)[C@H](CCCCN)NC(=O)[C@H](CC(=O)O)NC(=O)[C@H](Cc1cnc[nH]1)NC(=O)[C@H](CC(C)C)NC(=O)[C@H]1CCC[C@@H]1NC(=O)[C@H](CCC(N)=O)NC(=O)[C@H]1CCC[C@@H]1NC(=O)[C@H](CCC(=O)O)NC(=O)[C@H](CO)NC(=O)[C@@H](NC(=O)[C@H]1CCC[C@@H]1N)C(C)C)[C@@H](C)CC)C(=O)N[C@@H](C)C(=O)N[C@H]1CCC[C@@H]1C(=O)N[C@H](C(=O)N[C@@H](Cc1cnc[nH]1)C(=O)N[C@H](C(=O)N[C@H]1CCC[C@@H]1C(N)=O)[C@@H](C)O)[C@@H](C)CC ({ACPC(1S,2S)}-VSE[X1]Q[X1]LHDKGK[X1]IQD[X1]RRR[X2]FLH[X2]LIA[X1]IHT-{NH(1S,2S-2-CONH2-cPent)}) the EC50 [4] was 0.51 nM, the fold change (FC) [1] was 7.4 and the inhibition [5] was “Active”.

For CC[C@H](C)[C@H](NC(=O)[C@H](CCC(=O)O)NC(=O)[C@H](CO)NC(=O)[C@H]1CCC[C@@H]1NC(=O)[C@@H](N)CO)C(=O)N[C@@H](CCC(N)=O)C(=O)N[C@@H](CC(C)C)C(=O)N[C@@H](CCSC)C(=O)N[C@@H](Cc1cnc[nH]1)C(=O)N[C@@H](CC(N)=O)C(=O)N[C@@H](CC(C)C)C(=O)NCC(=O)N[C@@H](CCCCN)C(=O)N[C@@H](Cc1cnc[nH]1)C(=O)N[C@@H](CC(C)C)C(=O)N[C@@H](CC(N)=O)C(=O)N[C@@H](CO)C(=O)N[C@@H](CCSC)C(=O)N[C@@H](CCC(=O)O)C(=O)N[C@@H](CCCNC(=N)N)C(=O)N[C@H](C(=O)N[C@@H](CCC(=O)O)C(=O)N[C@@H](Cc1c[nH]c2ccccc12)C(=O)N[C@@H](CC(C)C)C(=O)N[C@@H](CCCNC(=N)N)C(=O)N[C@@H](CCCCN)C(=O)N[C@@H](CCCCN)C(=O)N[C@@H](CC(C)C)C(=O)N[C@@H](CCC(N)=O)C(=O)N[C@@H](CC(=O)O)C(=O)N[C@H](C(=O)N[C@@H](Cc1cnc[nH]1)C(=O)N[C@@H](CC(N)=O)C(=O)N[C@@H](Cc1ccccc1)C(N)=O)C(C)C)C(C)C, the EC50 [4] was 0.27 nM, the fold change (FC) [1] was 3 and the Activity [8] was “Active”.
